Reference: ChEMBL document CHEMBL2380272, “Biological evaluation of bisbenzaldehydes against four Mycobacterium species” (Eur J Med Chem, 2013)
In brackets after ≈: the same amount, converted by molar mass.

Assays:
[1] = Genotoxicity in human HepG2/C3A cells assessed as DNA fragmentation at 0.1 uM after 24 hrs by alkaline comet assay (reference value: 6.65%); format: toxicity, cell-based
In short: (§1)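 Alkaline comet assay. C3A cells, 40,000/well, recovered overnight, then exposed 24 h at 37 °C, 5% CO2 to 0.1–10 µM final, diluted in DMEM + 10% FCS from 1 mM DMSO stock. Cells embedded in low-melting agarose, lysed 1 h, denatured 40 min at pH > 13, electrophoresed 20 min at 300 mA, about 17 °C. Gel red stain, % tail DNA scored by fluorescence microscopy. EMS 0.5 and 0.75 mM as positive control. Mann–Whitney U test.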

[2] = tested on: Salmonella typhimurium; assay: Toxicity in recombinant Salmonella typhimurium TA104 expressing luxabcd genes under transcriptional control of constitutive pr1 promoter assessed as concentration required to reduce cell viability measured every 5 mins for 4 hrs by vitotox assay in absence of S9 fraction; format: organism-based; conditions: salmonella enterica subsp. enterica serovar typhimurium
In short: (§2)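 Cytox strain TA104 pr1 (constitutive promoter driving lux), run alongside the genox strain. Grown in poor LB at 36 °C for 16 h, diluted 125-fold and shaken 1 h, then diluted 10-fold, with or without aroclor-rat S9. Luminescence read at 30 °C every 5 min over 4 h; a drop in light signal indicates reduced viability. Top concentration 10 µM.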

[3] = tested on: Mycobacterium tuberculosis; assay: Antimycobacterial activity against Mycobacterium tuberculosis H37Rv infected in mouse J774.A1 cells at 1 MOI assessed as intracellular bacterial growth inhibition at 1 uM after 1 hr by luciferase reporter gene assay relative to control; format: functional; conditions: J774.A1, 1 h, read-out: GI
[4] = Cytotoxicity against human HepG2/C3A cells assessed as cell viability at 60 uM after 24 hrs by neutral red uptake assay relative to control; format: cell-based; conditions: read-out: Activity
In short: (§3)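 C3A cells grown in DMEM + 10% FCS, 40 000 cells/well, recovered overnight at 37 °C, 5% CO2. Exposed 24 h to serial dilutions in DMEM + 10% FCS from 18 mM DMSO stocks, DMSO limited to 1%. Neutral red added for 3 h, cells washed, dye extracted with ethanol/acetic acid (50%/1%), OD read at 540 nm with 620 nm reference. Viability expressed as % of untreated cells.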

[5] = Genotoxicity in human HepG2/C3A cells assessed as DNA fragmentation at 1 uM after 24 hrs by alkaline comet assay (reference value: 6.65%); format: toxicity, cell-based; in short: as §1
[6] = tested on: Mycobacterium avium subsp. paratuberculosis; assay: Antimycobacterial activity against Mycobacterium avium subsp. paratuberculosis ATCC 19698 assessed as growth inhibition after 6 days by luciferase reporter gene assay; format: functional; conditions: ATCC 19698, 144 h
In short: (§4)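 Mycobacteria carrying the pSMT1 luciferase reporter plasmid. Compounds came from 10 mM DMSO stocks and were serially diluted in 7H9 + 10% FCS. Thawed bacteria were filtered, recovered 1 h at 37 °C, then added at 50 000 RLU/mL. After 6 days of culture, light was read for 10 s after adding 1% n-decanal. Triplicates were run, and MIC50 was the concentration giving 50% growth inhibition.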

[7] = tested on: Mycobacterium tuberculosis; assay: Antimycobacterial activity against Mycobacterium tuberculosis H37Rv ATCC 27294 assessed as growth inhibition at 1 uM after 6 days by luciferase reporter gene assay relative to control; format: functional; conditions: H37Rv ATCC 27294, 144 h, read-out: GI
In short: (§5)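 Luminescent M. tb H37Rv (hsp60-driven luciferase) in 7H9 + 10% FCS was seeded at 50 000 RLU/mL. Compounds were tested at 10, 1 and 0.1 µM from 10 mM DMSO stocks. After 6 days, luminescence was read with 1% n-decanal. Growth inhibition (%) was expressed against untreated culture, with triplicates.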

[8] = Cytotoxicity against human HepG2/C3A cells assessed as cell viability at 120 uM after 24 hrs by neutral red uptake assay relative to control; format: cell-based; conditions: read-out: Activity; in short: as §3
[9] = tested on: Mycobacterium ulcerans; assay: Antimycobacterial activity against Mycobacterium ulcerans 1615 assessed as growth inhibition after 6 days by luciferase reporter gene assay; format: functional; conditions: Mycobacterium ulcerans, 1615, 144 h
In short: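 M. ulcerans 1615 carrying pSMT1 luciferase reporter plasmid, stock grown as surface pellicle on Sauton medium, cultured at 32 °C. Serial compound dilutions in 7H9 + 10% FCS from 10 mM DMSO stocks, tested in triplicate. Filtered bacteria added at 50 000 RLU/mL. After 6 days, wells collected and washed with PBS, 1% n-decanal in ethanol added, light read over 10 s. MIC50 = concentration giving 50% inhibition versus untreated.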

[10] = Selectivity index, ratio of NI50 for human HepG2/C3A cells to MIC50 for Mycobacterium tuberculosis H37Rv ATCC 27294; format: functional
[11] = Potency index, ratio of MIC50 for Mycobacterium avium subsp. paratuberculosis ATCC 19698 to MIC50 for Mycobacterium bovis AN5; format: functional
[12] = tested on: Mycobacterium tuberculosis; assay: Antimycobacterial activity against Mycobacterium tuberculosis H37Rv infected in mouse J774.A1 cells at 1 MOI assessed as intracellular bacterial growth inhibition at 10 uM after 1 hr by luciferase reporter gene assay relative to control; format: functional; conditions: J774.A1, 1 h, read-out: GI
[13] = Cytotoxicity against human HepG2/C3A cells assessed as cell viability at 180 uM after 24 hrs by neutral red uptake assay relative to control; format: cell-based; conditions: read-out: Activity; in short: as §3
[14] = tested on: Salmonella typhimurium; assay: Genotoxicity in recombinant Salmonella typhimurium TA104 expressing Vibrio fisheri luxabcd genes under transcriptional control of recN2-4 promoter assessed as concentration required to cause DNA damage measured every 5 mins for 4 hrs by vitotox assay in absence of S9 fraction; format: toxicity, organism-based; conditions: salmonella enterica subsp. enterica serovar typhimurium
In short: (§6)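 VITOTOX genox strain TA104 recN2-4 (recN promoter driving lux). Grown 16 h at 36 °C in poor LB, diluted 125-fold and shaken 1 h, then diluted 10-fold; rat aroclor S9 added for +S9 runs. Incubated at 30 °C with light read every 5 min for 4 h. Signal/noise = exposed over unexposed light. Highest concentration tested 10 µM.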

[15] = tested on: Mycobacterium tuberculosis; assay: Antimycobacterial activity against Mycobacterium tuberculosis H37Rv infected in mouse J774.A1 cells at 1 MOI assessed as intracellular bacterial growth inhibition at 0.1 uM after 1 hr by luciferase reporter gene assay relative to control; format: functional; conditions: J774.A1, 1 h, read-out: GI
[16] = Genotoxicity in human HepG2/C3A cells assessed as DNA fragmentation at 0.3 uM after 24 hrs by alkaline comet assay (reference value: 6.65%); format: toxicity, cell-based; in short: as §1
[17] = Potency index, ratio of MIC50 for Mycobacterium avium subsp. avium ATCC 15769 to MIC50 for Mycobacterium bovis AN5; format: functional
[18] = tested on: Salmonella typhimurium; assay: Genotoxicity in recombinant Salmonella typhimurium TA104 expressing Vibrio fisheri luxabcd genes under transcriptional control of recN2-4 promoter assessed as concentration required to cause DNA damage measured every 5 mins for 4 hrs by vitotox assay in presence of S9 fraction; format: toxicity, organism-based; conditions: salmonella enterica subsp. enterica serovar typhimurium, s9, 4 h; in short: as §6
[19] = Genotoxicity in human HepG2/C3A cells assessed as DNA fragmentation at 3 uM after 24 hrs by alkaline comet assay (reference value: 6.65%); format: toxicity, cell-based; in short: as §1
[20] = tested on: Mycobacterium tuberculosis; assay: Antimycobacterial activity against Mycobacterium tuberculosis H37Rv ATCC 27294 assessed as growth inhibition at 10 uM after 6 days by luciferase reporter gene assay relative to control; format: functional; conditions: H37Rv ATCC 27294, 144 h, read-out: GI; in short: as §5
[21] = Toxicity in recombinant Salmonella typhimurium TA104 expressing luxabcd genes under transcriptional control of constitutive pr1 promoter assessed as concentration required to reduce cell viability measured every 5 mins for 4 hrs by vitotox assay in presence of S9 fraction; format: organism-based; conditions: salmonella enterica subsp. enterica serovar typhimurium; read-out: Activity; in short: as §2
[22] = tested on: Mycobacterium tuberculosis; assay: Antimycobacterial activity against Mycobacterium tuberculosis H37Rv ATCC 27294 assessed as growth inhibition after 6 days by luciferase reporter gene assay; format: functional; conditions: H37Rv ATCC 27294, 144 h; in short: as §4
[23] = Genotoxicity in human HepG2/C3A cells assessed as DNA fragmentation at 10 uM after 24 hrs by alkaline comet assay (reference value: 6.65%); format: toxicity, cell-based; in short: as §1
[24] = Antimycobacterial activity against Mycobacterium avium subsp. avium ATCC 15769 assessed as growth inhibition after 6 days by luciferase reporter gene assay; format: functional; conditions: ATCC 15769, 144 h; in short: as §4
[25] = tested on: Mycobacterium tuberculosis; assay: Antimycobacterial activity against Mycobacterium tuberculosis H37Rv ATCC 27294 assessed as growth inhibition at 0.1 uM after 6 days by luciferase reporter gene assay relative to control; format: functional; conditions: H37Rv ATCC 27294, 144 h, read-out: GI; in short: as §5

Which results are given for `O=Cc1ccc(OCCCCCCCCCCCCOc2ccc(C=O)cc2)cc1`?
Activity [1]: 5.72%; Activity [2]: > 10 µM; percent inhibition of intracellular bacterial growth at 1 µM [3]: 53.1%; viability at 24 h, 60 µM [4]: 101%; Activity [5]: 7.62%; MIC50 [6]: 4.75 µM (≈ 1.95 µg/mL); inhibition of growth at 1 µM [7]: 81%; viability at 24 h, 120 µM [8]: 89.9%; MIC50 [9]: 8.21 µM (≈ 3.37 µg/mL); Selectivity Index [10]: >346.2; Ratio [11]: 5; intracellular bacterial growth inhibition at 10 µM [12]: 74%; viability at 24 h, 180 µM [13]: 68.1%; Activity [14]: > 10 µM; intracellular bacterial growth inhibition at 0.1 µM [15]: 13.5%; Activity [16]: 7.64%; Ratio [17]: 5; Activity [18]: > 10 µM; Activity [19]: 7.44%; inhibition of growth at 10 µM [20]: 100%; MCC at 4 h [21]: > 10 µM; MIC50 [22]: 0.52 µM (≈ 0.213 µg/mL); Activity [23]: 6.97%; MIC50 [24]: 5.01 µM (≈ 2.06 µg/mL); inhibition of growth at 0.1 µM [25]: 26%
